Results as given in PubChem BioAssay.
Values without a mark were called inactive. Records with an inconclusive call do not appear. The source made the active and inactive calls.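 The calls were made as follows, unless noted: active = RAM network inhibition above 8.4% in each of two replicates, 3 SD over the compound average; inconclusive = above 8.4% inhibition in only one replicate; inactive = 8.4% inhibition or less in each replicate.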

Assays:
[1] = OD615 S. cerevisiae growth inhibition, permissive medium, pilot counter-assay, permissive growth control for S. cerevisiae lifespan shortening project (AID 705;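 active = growth inhibition above 25% in both replicates, a cutoff set 3 SD above the mean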); settings: OD615, 24 h, at 10 µM, active compounds read high
Summary of the method: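 System – S. cerevisiae with engineered DeaD lifespan system · Buffer or medium – SC raffinose/galactose permissive medium · Schedule – cells pre-grown 4 h, then 24 h compound exposure, 30 °C humidified · Technique – culture turbidity as optical density at 615 nm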

[2] = Restrictive medium S. cerevisiae growth inhibition, OD615, pilot screen of yeast lifespan reduction project, restrictive growth control (AID 706;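 active = growth inhibition above a set limit, 3 SD over mean compound inhibition, in both replicates, cut at about 43% in these data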;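 also: modified DeaD lifespan yeast strain shifted to restrictive glucose medium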); settings: OD615, 48 h, at 10 µM, active compounds read high
Summary of the method: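 Material: engineered S. cerevisiae DeaD strain / Medium: glucose-based CSMM-D restrictive medium / Compound: single dose of 10 µM compound final, 0.25% DMSO / Timing: 4 h pre-incubation, 48 h exposure at 30 °C / Technique: OD615 absorbance reading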

[3] = viability gain of MRP-1-high H69AR cells under doxorubicin, pilot screen, MRP-1 activator project, CellTiter-Glo, duplicate (AID 807;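 active = viability increase at or above a cutoff of the median across tested compounds plus 3 SD, cut at about 8.5% in these data, passing the limit was not always enough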;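 also: compound pretreatment 18-22 h then 72 h combined with doxorubicin; 0% = doxorubicin alone and 100% = vehicle without doxorubicin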); settings: H69AR viability with doxorubicin, CellTiter-Glo luminescence; at 10 µM; active compounds read high
[4] = growth suppression of beta-catenin knockout HCT116, pilot screen, human colon tumor cells (AID 823;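 active = cell viability at or below a set limit in both duplicate runs, the limit being the all-compound median minus 4 SD, cut at about 23% in these data, passing the limit was not always enough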;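 also: 0% = wells killed by 20 µM Hyamine and 100% = untreated DMSO cell wells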); settings: CellTiter-Glo, 60 h, at 10 µM, active compounds read low
[5] = growth suppression of PTEN-deleted HCT116, pilot screen, cell-based, HCT116 clonal line, CellTiter-Glo (AID 824;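 active = viability at or below 27.92% in each of two runs, the all-compound median minus 4 SD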;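 also: 0% = 20 µM Hyamine control and 100% = vehicle cell control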); settings: 60 h, at 10 µM, active compounds read low
[6] = inhibitors of the yeast RAM network, pilot screen, dse1pr::URA3 reporter, 5-FOA selection (AID 869;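 active = inhibition over a set limit, the all-compound mean plus 3 SD, in both replicate runs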;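 also: 0% = DMSO wells with no growth and 100% = 10 µM 1-NA-PP1 with full growth; RAM network block rescues cells from 5-FOA so hits raise OD615 growth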); settings: S. cerevisiae dse1pr::URA3 5-FOA growth, OD615, 2 d; at 10 µM; active compounds read high; strain carries analog-sensitive mutant Cbk1 kinase
[7] = RAM signaling pathway blockade in yeast – S. cerevisiae, Pdr1DBD-CYC8 efflux-inhibited sensitized strain, primary screen (AID 1298);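 also: 0% = DMSO untreated cells without growth and 100% = 10 µM 1-NA-PP1 full growth; higher means more yeast growth rescued from 5-FOA killing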; settings: S. cerevisiae cbk1-as DSE1-URA3 strain, 5-FOA growth OD615, 2 d; at 50 µM; active compounds read high

Row | Compound | growth inhibition [1] | growth inhibition [2] | viability increase [3] | viability [4] | viability [5] | inhibition [6] | RAM network inhibition [7]
1 | O=C(O)CC(C(=O)NC1CCCCC1)C1CCCO1 (centres undefined) | -1.02% | -15.1% | -1.68% | 98.3% | 102% | 0.36% | 1.76%
2 | CCOC(=O)Cn1c(=O)oc2cc(S(=O)(=O)Nc3c(C)cc(C)cc3C)ccc21 | -11.4% | -14.1% | -2.56% | 94.5% | 95.3% | 0.86% | 4.9%
3 | CCOc1ccc(Br)cc1/C=N/O | -17.4% | -29.9% | -1.73% | 80.3% | 87.1% | 0.11% | -0.16%
4 | Cn1c(Cn2c(=O)sc3ccccc32)nnc1SCC(N)=O | -17.4% | -3.94% | 0.08% | 110% | 88% | 1.82% | 3.26%
5 | COc1ccc(S(=O)(=O)n2cnc3cc(C)c(C)cc32)cc1 | 3.51% | 6.05% | -1.56% | 90.9% | 93.4% | 1.26% | -1.04%
6 | Cc1cc(CN2C(=O)c3ccccc3C2=O)cc(N2CCOCC2)c1 | -9.23% | -10.3% | -2.19% | 95% | 87.7% | 0.76% | 1.4%
7 | O=C(CSc1ncn[nH]1)Nc1nnc(-c2ccccc2)s1 | 6.24% | 11.1% | 4.9% | 94.3% | 93.7% | -0.75% | 0.61%
8 | CCOC(=O)C1CCCCN1Cc1cc(Cl)ccc1O (centres undefined) | -3.16% | -13.2% | 0.31% | 87% | 81% | 0.74% | 3.98%
9 | COc1cc(C(=O)Nc2ccc(N(C)C)cc2)cc(OC)c1OC | -13.9% | -11.7% | -5.23% | 82.2% | 82.9% | 1.14% | 2.49%
10 | Cc1ccc(C2CC(c3ccc(Cl)cc3)n3nc(N)nc3N2)cc1 (centres undefined) | 1.88% | 7.93% | -0.27% | 93.9% | 93.5% | 1.9% | 8.2%
11 | CC1CCCCC1NC(=O)c1nnc(Cc2ccc(Cl)cc2)o1 (centres undefined) | -9.84% | -0.745% | 3.87% | 104% | 90.8% | 1.07% | 9.76%
12 | CCOc1ccc(C(=O)c2nc3c(n2O)CCCC3)cc1 | -15% | -7.18% | 0.17% | 91.1% | 103% | 1.41% | -0.74%
13 | CN(CC(=O)N1CCc2ccccc21)S(=O)(=O)c1cccc2cccnc12 | -0.355% | -2.55% | -3.47% | 93.9% | 90.8% | 1.47% | 8.8%
14 | CCN1CCN(Cc2ccc(NC(=O)Nc3ccccc3OC)cc2)CC1 | -1.11% | 4.37% | 0.28% | 108% | 105% | 0.235% | 2.68%
15 | O=C(Nc1nc(-c2cccs2)cs1)c1ccc(S(=O)(=O)N2CCCCC2)cc1 | 0.945% | -2.17% | -3.02% | 71.7% | 61.8% | 1.4% | 4.06%
16 | CCOC(=O)Nc1ccccc1C(=O)N1CCOCC1 | -8.68% | -2.7% | -0.42% | 97.5% | 98% | 1.89% | 2.52%
17 | CCCN(CCC(=O)Nc1ccccc1F)CC1CC1 | -12.8% | -18.1% | -1.44% | 99.1% | 95.3% | 0.64% | -0.31%
18 | COc1ccc2c(c1)c(CCN1C(=O)c3ccccc3C1=O)cn2C(=O)c1ccco1 | -5.41% | 0.45% | -4.3% | 85.7% | 85.9% | 2.02% | 4.8%
19 | C=CCn1c(=NC(=O)C2CC2)sc2cc(NC(C)=O)ccc21 | -3% | -3.58% | -4.77% | 95.7% | 101% | 0.675% | 0.32%

Row | Compound | growth inhibition [1] | growth inhibition [2] | viability increase [3] | viability [4] | viability [5] | inhibition [6] | RAM network inhibition [7]
20 | O=C(Nc1nnc(-c2cccs2)o1)c1cccc(C(F)(F)F)c1 | -14.9% | 7.83% | -0.12% | 15.5% (active) | 19.5% (active) | 1.56% | 3.02%
21 | COc1ccc(S(=O)(=O)Cc2ccc(C(=O)NC3CCCC3)o2)cc1 | -0.76% | -12% | -1.65% | 108% | 96.3% | 1.19% | 2.65%
22 | Cn1cnnc1SCC(=O)c1ccc2c(c1)CCCC2 | -1.79% | 12.5% | -1.07% | 105% | 96.6% | 0.17% | 4.35%
23 | Cn1c(=O)c2c(nc(CN3CCOCC3)n2CCCO)n(C)c1=O | -5.86% | -3.44% | -0.74% | 102% | 101% | 1.76% | 6.48%
24 | CC1Cc2nc(SCC(=O)N3CCCC3)n(C)c(=O)c2S1 (centres undefined) | -3.58% | -13.8% | -3.27% | 98.2% | 87.9% | 1.17% | 5.83%
25 | COc1ccc(N2CCN(c3cc(=O)n(Cc4ccc(F)cc4)c(=O)[nH]3)CC2)cc1 | -4.88% | 1.23% | -2.97% | 92.9% | 86.3% | 0.215% | 9.17%
26 | C=CCNC(=O)COc1ccc(Br)cc1Cl | -15.7% | -6.88% | 1.27% | 99% | 91.2% | 1.36% | 9.74%
27 | COC(=O)c1nc2n(n1)C(c1cccc(Cl)c1)C1=C(CCCC1=O)N2 (centres undefined) | -4.09% | 7.08% | -2.99% | 98.1% | 95.3% | 0.155% | 1.89%
28 | O=C(c1cc(-c2cccc(O)c2)on1)N1CCOCC1 | 1.27% | 7.52% | 0.64% | 107% | 98.4% | 2.15% | 2.22%
29 | C=C(C)CSc1nc2c(c(=O)[nH]c(=O)n2C)n1Cc1ccccc1 | -16.7% | -22.9% | 3.2% | 83.8% | 78.3% | 2.96% | 7.74%
30 | O=C(CC(=O)N1CCN(c2ccccn2)CC1)Nc1ccc2nc3n(c(=O)c2c1)CCCCC3 | -3.13% | -3.46% | 0.08% | 101% | 100% | 0.87% | 2.7%
31 | COc1cc(SC)ccc1C(=O)Nc1ccc2c(c1)OCCO2 | -7.61% | -4.97% | -0.82% | 67.1% | 65.8% | 1.18% | -0.97%
32 | CSc1ncccc1C(=O)OCC(=O)c1cc2ccccc2o1 | -12.5% | -20.7% | 0.25% | 85% | 93.7% | 3.42% | 4.75%
33 | COc1cc(C(=O)Oc2c(CN3CCOCC3)cc(Cl)c3cccnc23)cc(OC)c1OC | -8.94% | -33.1% | -8.41% | 6.72% (active) | 4.81% (active) | 1.09% | 0.27%
34 | Cc1ccc(F)c(NC(=O)C2CCCCC2C(=O)O)c1 (centres undefined) | 1.12% | -20.6% | -2.22% | 90.7% | 94% | 0.145% | 2.88%
35 | CC(CCc1ccccc1)NC(=O)CSc1nccc(=O)[nH]1 (centres undefined) | -20.5% | -6.91% | -0.56% | 94.2% | 94.5% | 1.06% | 2.7%
36 | Cc1cc(C)n(-c2nc(NC(C)(C)C)nc(NC(C)(C)C)n2)n1 | -11.5% | 11.4% | -2.08% | 8.58% (active) | 11.2% (active) | 2.85% | 5.62%
37 | COCCN1C(=O)c2ccccc2C(C(=O)N2CCN(c3ccccn3)CC2)C1c1ccc(F)cc1 (centres undefined) | 1.72% | -22.7% | -4.12% | 92.2% | 90.4% | 0.335% | 8.63%
